Test [1] has as its target T1, Serine/threonine-protein kinase Sgk1 (Homo sapiens) (UniProt O00141).
T1 sequence (whole entry): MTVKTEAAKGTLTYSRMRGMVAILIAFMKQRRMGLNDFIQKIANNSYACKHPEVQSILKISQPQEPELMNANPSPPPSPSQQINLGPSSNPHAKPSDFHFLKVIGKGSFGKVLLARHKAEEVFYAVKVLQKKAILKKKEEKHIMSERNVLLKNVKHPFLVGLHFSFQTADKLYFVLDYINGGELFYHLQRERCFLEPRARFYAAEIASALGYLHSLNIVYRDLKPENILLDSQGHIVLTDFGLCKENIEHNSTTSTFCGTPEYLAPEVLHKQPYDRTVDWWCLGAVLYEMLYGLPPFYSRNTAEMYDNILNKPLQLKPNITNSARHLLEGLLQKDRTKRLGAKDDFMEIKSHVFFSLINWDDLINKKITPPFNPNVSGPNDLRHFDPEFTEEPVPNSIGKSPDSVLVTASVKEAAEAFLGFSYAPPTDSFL
Put plainly: Inhibition of SGK1 (unknown origin) at 10 uM relative to control. The procedure, abridged: (§1)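 Single-concentration screen across a panel of 59 protein kinases, with each compound tested at one fixed concentration. The read-out is residual kinase activity relative to control. Panel results are also condensed into a rescaled geometric mean (RGM) selectivity score.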

In test [2] the target is 3-phosphoinositide-dependent protein kinase 1 (Homo sapiens) (UniProt O15530). The experiment in a line: Inhibition of PDK1 (unknown origin) at 10 uM relative to control.
Test [3] concerns the target Mitogen-activated protein kinase 14 (Homo sapiens) (UniProt Q16539). Put plainly: Inhibition of p38a MAPK (unknown origin) at 10 uM relative to control. The procedure, abridged: as §1
The target of test [4] is Serine/threonine-protein kinase Chk2 (Homo sapiens) (UniProt O96017). Put plainly: Inhibition of CHK2 (unknown origin) at 10 uM relative to control. An outline of the steps: (§2)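 Single-point screen of each compound against a panel of 59 protein kinases, at 1 or 10 μM. The panel data are also summarised as a rescaled geometric mean selectivity score.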
The target in test [5] is Tyrosine-protein kinase Yes (Homo sapiens) (UniProt P07947). The experiment in a line: Inhibition of YES1 (unknown origin) at 10 uM relative to control. An outline of the steps: as §1
Test [6] concerns the target Mitogen-activated protein kinase 1 (Homo sapiens) (UniProt P28482). The experiment in a line: Inhibition of ERK2 (unknown origin) at 10 uM relative to control. The procedure, abridged:
as §2

The target of test [7] is T2, Serine/threonine-protein kinase D1 (Homo sapiens) (UniProt Q15139).
T2 sequence (whole entry): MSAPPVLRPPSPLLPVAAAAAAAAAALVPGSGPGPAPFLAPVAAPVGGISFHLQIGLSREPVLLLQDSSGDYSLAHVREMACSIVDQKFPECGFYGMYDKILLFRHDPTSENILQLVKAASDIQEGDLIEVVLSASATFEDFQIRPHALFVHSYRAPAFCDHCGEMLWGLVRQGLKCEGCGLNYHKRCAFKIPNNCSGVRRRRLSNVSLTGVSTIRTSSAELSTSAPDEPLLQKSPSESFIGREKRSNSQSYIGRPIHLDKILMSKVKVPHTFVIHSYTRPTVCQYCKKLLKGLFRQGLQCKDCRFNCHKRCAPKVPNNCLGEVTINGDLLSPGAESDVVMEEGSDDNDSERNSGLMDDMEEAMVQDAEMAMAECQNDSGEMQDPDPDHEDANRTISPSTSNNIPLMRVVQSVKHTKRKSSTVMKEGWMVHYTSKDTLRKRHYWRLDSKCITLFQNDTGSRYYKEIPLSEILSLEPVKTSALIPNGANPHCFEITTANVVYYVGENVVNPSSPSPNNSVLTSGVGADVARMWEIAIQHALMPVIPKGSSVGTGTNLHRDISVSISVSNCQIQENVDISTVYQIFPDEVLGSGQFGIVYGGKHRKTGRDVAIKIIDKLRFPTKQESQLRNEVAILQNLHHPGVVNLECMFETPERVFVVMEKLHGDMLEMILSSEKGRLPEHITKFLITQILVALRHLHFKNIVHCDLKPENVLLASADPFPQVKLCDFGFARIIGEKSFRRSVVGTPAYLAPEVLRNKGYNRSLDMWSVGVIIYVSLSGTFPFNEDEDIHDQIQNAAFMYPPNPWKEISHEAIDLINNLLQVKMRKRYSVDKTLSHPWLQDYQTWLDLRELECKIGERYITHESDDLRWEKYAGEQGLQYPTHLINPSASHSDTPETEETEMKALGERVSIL
Put plainly: Inhibition of PKD1 (unknown origin) at 10 uM relative to control. The procedure, abridged: (§3)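 Single-concentration screen of each compound against a 59-protein-kinase panel, run at 10 µM or 1 µM. Activity relative to control is shown as a heat map across the panel.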

Test [8] concerns the target Casein kinase I (Homo sapiens) (UniProt Q9HCP0+P78368+P48730+P49674+P48729). The experiment in a line: Inhibition of CK1 (unknown origin) at 10 uM relative to control. It is filed as protein assay. An outline of the steps: as §2
The target of test [9] is Tyrosine-protein kinase BTK (Homo sapiens) (UniProt Q06187). Put plainly: Inhibition of BTK (unknown origin) at 10 uM relative to control. An outline of the steps:
as §2

In test [10] the target is T3, Protein kinase C zeta type (Homo sapiens) (UniProt Q05513).
T3 sequence (whole entry): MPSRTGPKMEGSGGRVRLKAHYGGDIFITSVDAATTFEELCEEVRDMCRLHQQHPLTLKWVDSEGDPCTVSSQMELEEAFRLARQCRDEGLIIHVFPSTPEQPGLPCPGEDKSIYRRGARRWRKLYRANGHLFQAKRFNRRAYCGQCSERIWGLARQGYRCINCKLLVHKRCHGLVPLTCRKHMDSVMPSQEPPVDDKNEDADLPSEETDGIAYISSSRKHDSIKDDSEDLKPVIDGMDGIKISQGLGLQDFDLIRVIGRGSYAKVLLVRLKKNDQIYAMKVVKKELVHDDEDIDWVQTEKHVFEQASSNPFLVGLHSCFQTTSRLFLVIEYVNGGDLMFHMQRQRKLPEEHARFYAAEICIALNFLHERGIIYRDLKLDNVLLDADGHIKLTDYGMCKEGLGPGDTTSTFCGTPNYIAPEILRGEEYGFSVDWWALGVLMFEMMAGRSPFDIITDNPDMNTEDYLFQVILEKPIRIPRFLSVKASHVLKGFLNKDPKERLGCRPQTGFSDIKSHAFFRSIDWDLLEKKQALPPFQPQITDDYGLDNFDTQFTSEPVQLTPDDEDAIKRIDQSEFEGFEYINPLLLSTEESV
The experiment in a line: Inhibition of PKCz (unknown origin) at 10 uM relative to control. The procedure, abridged: as §3

Test [11] concerns the target AMP-activated protein kinase, AMPK (Homo sapiens) (UniProt P54646+O43741+P54619+Q9UGJ0+Q9Y478+Q13131+Q9UGI9). The experiment in a line: Inhibition of AMPK (unknown origin) at 10 uM relative to control. The format is protein-complex assay. An outline of the steps:
as §2

The target in test [12] is Ribosomal protein S6 kinase alpha-1 (Homo sapiens) (UniProt Q15418). The experiment in a line: Inhibition of RSK1 (unknown origin) at 10 uM relative to control. The procedure, abridged: as §3
The target in test [13] is MAP kinase-interacting serine/threonine-protein kinase 1 (Homo sapiens) (UniProt Q9BUB5). Put plainly: Inhibition of MNK1 (unknown origin) at 10 uM relative to control. The procedure, abridged:
as §3

Consider four molecules from ChEMBL document CHEMBL4330096, “Discovery of potent and selective 5-azaindazole inhibitors of leucine-rich repeat kinase 2 (LRRK2) - Part 1” (Bioorg Med Chem Lett, 2019).

Structures are written as SMILES.

Sequence of 3-phosphoinositide-dependent protein kinase 1 (Homo sapiens) (O15530 whole entry, looked up): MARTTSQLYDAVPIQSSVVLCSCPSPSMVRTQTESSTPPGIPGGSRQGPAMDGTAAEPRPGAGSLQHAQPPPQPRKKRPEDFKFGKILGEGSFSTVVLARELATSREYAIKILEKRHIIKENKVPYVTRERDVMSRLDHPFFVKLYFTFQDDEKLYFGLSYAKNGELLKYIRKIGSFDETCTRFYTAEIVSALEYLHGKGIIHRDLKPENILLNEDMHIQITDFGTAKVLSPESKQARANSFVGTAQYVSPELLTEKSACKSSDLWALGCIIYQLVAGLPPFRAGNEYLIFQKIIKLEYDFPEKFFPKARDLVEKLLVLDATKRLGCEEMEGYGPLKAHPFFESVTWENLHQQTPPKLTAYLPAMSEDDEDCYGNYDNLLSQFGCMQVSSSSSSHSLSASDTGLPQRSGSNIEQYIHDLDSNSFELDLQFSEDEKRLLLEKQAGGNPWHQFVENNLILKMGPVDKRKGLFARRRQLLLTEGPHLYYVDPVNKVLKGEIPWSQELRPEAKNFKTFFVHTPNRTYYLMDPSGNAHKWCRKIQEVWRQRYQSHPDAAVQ
Sequence of Tyrosine-protein kinase Yes (Homo sapiens) (P07947 2-543 limits assumed): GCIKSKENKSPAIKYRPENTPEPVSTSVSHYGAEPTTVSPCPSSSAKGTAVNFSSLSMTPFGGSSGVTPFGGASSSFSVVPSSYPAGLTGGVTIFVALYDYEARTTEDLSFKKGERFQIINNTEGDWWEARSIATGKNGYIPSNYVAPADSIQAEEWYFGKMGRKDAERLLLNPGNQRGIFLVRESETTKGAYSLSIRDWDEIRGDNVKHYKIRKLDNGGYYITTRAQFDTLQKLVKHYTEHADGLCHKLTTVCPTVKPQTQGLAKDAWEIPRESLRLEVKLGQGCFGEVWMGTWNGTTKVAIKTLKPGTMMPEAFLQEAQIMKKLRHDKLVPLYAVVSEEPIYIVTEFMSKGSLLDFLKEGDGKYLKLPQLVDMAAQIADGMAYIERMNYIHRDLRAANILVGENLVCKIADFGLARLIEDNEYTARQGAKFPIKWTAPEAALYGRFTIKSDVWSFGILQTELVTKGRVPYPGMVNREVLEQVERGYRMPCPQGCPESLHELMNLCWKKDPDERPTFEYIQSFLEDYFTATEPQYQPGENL
Sequence of MAP kinase-interacting serine/threonine-protein kinase 1 (Homo sapiens) (Q9BUB5 whole entry, looked up): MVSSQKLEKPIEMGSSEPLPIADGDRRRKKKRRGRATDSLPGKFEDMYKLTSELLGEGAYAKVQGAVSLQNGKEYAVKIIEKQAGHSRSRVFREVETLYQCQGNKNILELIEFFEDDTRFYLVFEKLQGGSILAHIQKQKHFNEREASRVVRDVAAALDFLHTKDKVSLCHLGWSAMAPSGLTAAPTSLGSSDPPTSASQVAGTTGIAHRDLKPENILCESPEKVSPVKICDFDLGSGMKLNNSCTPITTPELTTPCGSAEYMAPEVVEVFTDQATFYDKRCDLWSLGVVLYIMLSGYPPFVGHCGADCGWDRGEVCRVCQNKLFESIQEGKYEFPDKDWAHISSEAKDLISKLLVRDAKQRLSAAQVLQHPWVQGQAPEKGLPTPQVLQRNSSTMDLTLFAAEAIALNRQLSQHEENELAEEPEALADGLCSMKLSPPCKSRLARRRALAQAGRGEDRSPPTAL
Sequence of Ribosomal protein S6 kinase alpha-1 (Homo sapiens) (Q15418 whole entry): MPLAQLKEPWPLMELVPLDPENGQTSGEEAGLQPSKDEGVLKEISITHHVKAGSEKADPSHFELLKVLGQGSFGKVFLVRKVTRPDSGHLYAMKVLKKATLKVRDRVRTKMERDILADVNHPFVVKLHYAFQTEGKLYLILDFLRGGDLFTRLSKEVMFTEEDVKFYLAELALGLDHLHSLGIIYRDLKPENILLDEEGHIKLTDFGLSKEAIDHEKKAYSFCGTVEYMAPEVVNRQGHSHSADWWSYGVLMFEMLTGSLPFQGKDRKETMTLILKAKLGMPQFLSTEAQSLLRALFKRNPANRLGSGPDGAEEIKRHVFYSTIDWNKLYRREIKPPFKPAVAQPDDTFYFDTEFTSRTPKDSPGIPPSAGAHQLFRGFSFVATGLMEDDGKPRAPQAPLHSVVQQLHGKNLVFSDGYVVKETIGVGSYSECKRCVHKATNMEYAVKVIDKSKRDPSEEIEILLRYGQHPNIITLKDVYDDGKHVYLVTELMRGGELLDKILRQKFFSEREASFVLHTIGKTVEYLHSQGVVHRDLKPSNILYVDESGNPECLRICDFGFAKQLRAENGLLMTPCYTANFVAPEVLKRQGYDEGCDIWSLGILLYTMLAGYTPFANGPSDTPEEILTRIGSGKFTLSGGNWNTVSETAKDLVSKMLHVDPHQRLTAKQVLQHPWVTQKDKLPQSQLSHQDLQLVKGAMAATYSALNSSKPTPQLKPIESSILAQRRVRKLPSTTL
Sequence of Tyrosine-protein kinase BTK (Homo sapiens) (Q06187 whole entry): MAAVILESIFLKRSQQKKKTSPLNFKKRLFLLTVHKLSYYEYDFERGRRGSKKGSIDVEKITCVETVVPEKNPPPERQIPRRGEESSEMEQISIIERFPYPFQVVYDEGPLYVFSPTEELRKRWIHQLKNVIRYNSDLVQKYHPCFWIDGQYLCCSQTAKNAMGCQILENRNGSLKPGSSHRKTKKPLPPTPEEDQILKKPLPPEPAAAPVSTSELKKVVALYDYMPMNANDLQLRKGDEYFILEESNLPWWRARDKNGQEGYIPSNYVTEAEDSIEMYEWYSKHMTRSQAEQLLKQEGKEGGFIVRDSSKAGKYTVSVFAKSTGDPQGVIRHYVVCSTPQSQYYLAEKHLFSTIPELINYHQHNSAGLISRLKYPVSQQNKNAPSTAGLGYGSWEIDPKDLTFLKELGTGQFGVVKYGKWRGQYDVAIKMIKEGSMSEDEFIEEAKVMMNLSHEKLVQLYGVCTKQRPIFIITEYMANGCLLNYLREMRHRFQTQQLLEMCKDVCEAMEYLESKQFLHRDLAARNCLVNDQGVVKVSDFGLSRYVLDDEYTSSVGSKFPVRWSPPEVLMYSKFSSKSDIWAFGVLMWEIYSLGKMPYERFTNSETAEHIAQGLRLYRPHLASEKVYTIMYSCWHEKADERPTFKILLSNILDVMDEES
Sequence of Serine/threonine-protein kinase Chk2 (Homo sapiens) (O96017 whole entry): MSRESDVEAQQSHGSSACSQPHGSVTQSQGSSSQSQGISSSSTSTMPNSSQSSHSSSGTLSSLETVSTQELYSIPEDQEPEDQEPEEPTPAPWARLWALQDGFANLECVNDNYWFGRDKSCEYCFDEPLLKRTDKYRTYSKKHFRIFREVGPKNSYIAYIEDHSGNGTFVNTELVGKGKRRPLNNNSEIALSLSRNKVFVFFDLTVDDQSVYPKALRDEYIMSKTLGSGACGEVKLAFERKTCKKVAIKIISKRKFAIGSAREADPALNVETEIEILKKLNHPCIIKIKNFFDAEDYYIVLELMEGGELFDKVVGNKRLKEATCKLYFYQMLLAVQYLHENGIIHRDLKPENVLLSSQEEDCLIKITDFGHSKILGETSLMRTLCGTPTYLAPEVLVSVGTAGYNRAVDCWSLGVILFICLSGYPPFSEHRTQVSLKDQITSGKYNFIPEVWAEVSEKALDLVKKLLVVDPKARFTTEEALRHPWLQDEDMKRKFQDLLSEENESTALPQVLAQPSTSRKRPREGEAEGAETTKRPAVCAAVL
Sequence of Mitogen-activated protein kinase 14 (Homo sapiens) (Q16539 whole entry): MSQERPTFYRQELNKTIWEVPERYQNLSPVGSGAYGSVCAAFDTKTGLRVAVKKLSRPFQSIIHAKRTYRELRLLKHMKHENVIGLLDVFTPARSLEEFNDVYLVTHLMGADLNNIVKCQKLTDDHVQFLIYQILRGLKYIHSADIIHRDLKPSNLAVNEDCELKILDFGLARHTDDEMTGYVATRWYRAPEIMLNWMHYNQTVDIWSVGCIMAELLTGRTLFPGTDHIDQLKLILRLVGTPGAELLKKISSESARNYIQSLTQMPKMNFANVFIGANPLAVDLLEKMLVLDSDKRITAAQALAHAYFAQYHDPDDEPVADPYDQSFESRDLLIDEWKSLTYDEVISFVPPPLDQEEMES
Sequence of Mitogen-activated protein kinase 1 (Homo sapiens) (P28482 whole entry): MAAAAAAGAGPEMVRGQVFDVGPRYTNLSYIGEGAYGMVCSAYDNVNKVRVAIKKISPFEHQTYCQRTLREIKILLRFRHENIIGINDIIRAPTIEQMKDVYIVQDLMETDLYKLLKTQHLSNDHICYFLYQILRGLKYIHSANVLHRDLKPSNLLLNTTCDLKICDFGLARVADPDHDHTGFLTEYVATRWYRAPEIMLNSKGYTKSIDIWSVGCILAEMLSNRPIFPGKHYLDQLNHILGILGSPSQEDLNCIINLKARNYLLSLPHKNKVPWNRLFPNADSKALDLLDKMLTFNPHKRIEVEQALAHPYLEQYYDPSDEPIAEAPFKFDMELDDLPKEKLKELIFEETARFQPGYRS

As for `Cc1n[nH]c2ccnc(NC3CCCCC3)c12`, the inhibition stood at 41% in test [1]; 13% in [2]; 9% in test [3]; 37% in [4]; 30% in test [5]; 29% in test [6]. Further, the inhibition in test [7] was 34%; in [8], 27%; in [9] it was 70%; in [10] it was 0%; in test [11], 29%; in test [12], 59%. The inhibition in [13] was found to be 0%.
With `Cc1n[nH]c2ccnc(OC3CCCCC3)c12`, the inhibition in [1] was determined as 73%; in test [2], 34%; in test [3], 0%; in [4], 63%; in [5], 44%; in [6] it was 66%. The inhibition in test [7] came to 70%; in test [8], 86%; in [9] it was 40%; in [10] it was 19%; in test [11], 82%; in [12], 84%. This molecule also displayed an inhibition in test [13] of 12%.
On to `Cc1n[nH]c2ccnc(Nc3ccccc3F)c12`, for which the inhibition in test [1] came out at 69%; in [2] it was 25%; in [3], 10%; in [4] it was 26%; in [5], 26%; in test [6] it was 77%. Besides, the inhibition in [7] amounted to 60%; in [8] it was 46%; in test [9], 26%; in test [10], 0%; in [11], 56%; in test [12] it was 61%. In test [13], this molecule returned an inhibition of 18%.
For the molecule `Cc1n[nH]c2ccnc(Nc3ccc4ncsc4c3)c12`, the inhibition in [3] worked out at 0%; in [4] it was 36%; in [6] it was 24%; in [8], 77%; in [9] it was 10%; in [12], 84%.

In general, inhibition refers to the share of the control response that was lost under treatment. High values mean strong suppression, low ones little suppression.
